This is an account of results in ChEMBL document CHEMBL1126244, “HIV-1 protease inhibitors based on hydroxyethylene dipeptide isosteres: an investigation into the role of the P1' side chain on structure-activity” (J Med Chem, 1992).

In general, IC50 refers to the concentration needed to halve the response being measured. A high value points to weaker potency.

Converted amounts (≈) assume the structure as drawn. Where only a bound is given, the exact number is not on record here.

In assay [1] the target is Human immunodeficiency virus type 1 protease (Human immunodeficiency virus 1, UniProt Q72874). Description: Inhibition of HIV-1 protease.
The subject of assay [2] is Human immunodeficiency virus 1. Description: Ex vivo antiviral activity in H9 T-lymphoid cells infected with HIV-1(IIIB). Type of assay: functional. To be noted: read-out: MIC100. In outline: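 Human H9 T-lymphoid cells acutely infected with HIV-1 IIIB isolate, MOI 0.01; compound added in DMSO at time of infection, refreshed every 2–3 days when culture sampled and half the medium replaced. Spread read by indirect immunofluorescence (anti-HIV-1 human serum primary antibody) at 14 days; MIC100 = minimum concentration completely preventing spread of infection through the culture, in nM.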

`CC(C)(C)OC(=O)N[C@@H](Cc1ccccc1)[C@@H](O)C[C@@H](C/C=C/c1ccccc1)C(=O)N[C@H]1c2ccccc2C[C@H]1O`: the IC50 in assay [1] is 0.23 nM. In assay [2], the MIC was 0.4 µM (≈ 0.228 µg/mL). In the same order, the values of `Cc1ccc(C[C@H](C[C@H](O)[C@H](Cc2ccccc2)NC(=O)OC(C)(C)C)C(=O)N[C@H]2c3ccccc3C[C@H]2O)cc1` are 0.29 nM and 0.2 µM (≈ 0.112 µg/mL). In turn, `CC(C)C[C@H](NC(=O)[C@H](Cc1ccccc1)C[C@H](O)[C@H](Cc1ccccc1)NC(=O)OC(C)(C)C)C(=O)N[C@@H](Cc1ccccc1)C(N)=O` showed a 50% inhibitory concentration (IC50) in assay [1] of 0.42 nM. Further, in assay [2], the MIC was determined as 3 µM (≈ 2.02 µg/mL). In assay [1], `CC(C)C[C@H](NC(=O)[C@H](CCCc1ccccc1)C[C@H](O)[C@H](Cc1ccccc1)NC(=O)OC(C)(C)C)C(=O)N[C@@H](Cc1ccccc1)C(N)=O` registered an IC50 of 0.36 nM. That is a sub-nanomolar value. Compound `CC(C)(C)OC(=O)N[C@@H](Cc1ccccc1)[C@@H](O)C[C@@H](Cc1ccc(CCO)cc1)C(=O)N[C@H]1c2ccccc2C[C@H]1O` came in with an IC50 in assay [1] of 0.16 nM. Also, the MIC in assay [2] came out at 0.05 µM (≈ 0.0294 µg/mL). `CC(C)C[C@H](NC(=O)[C@H](Cc1cccc2ccccc12)C[C@H](O)[C@H](Cc1ccccc1)NC(=O)OC(C)(C)C)C(=O)N[C@@H](Cc1ccccc1)C(N)=O` returned an IC50 in assay [1] of 1.2 nM. Take `CSc1ccc(C[C@H](C[C@H](O)[C@H](Cc2ccccc2)NC(=O)OC(C)(C)C)C(=O)N[C@H]2c3ccccc3C[C@H]2O)cc1`: in assay [1], the IC50 was 0.22 nM. Still for that read-out and setting: next, `CC(C)(C)OC(=O)N[C@@H](Cc1ccccc1)[C@@H](O)C[C@@H](Cc1ccc(S(C)(=O)=O)cc1)C(=O)N[C@H]1c2ccccc2C[C@H]1O`: 0.17 nM. Compound `CC(C)(C)OC(=O)N[C@@H](Cc1ccccc1)[C@@H](O)C[C@@H](C/C=C/c1ccc(O)cc1)C(=O)N[C@H]1c2ccccc2C[C@H]1O` registered an IC50 in assay [1] of 0.17 nM. In addition, the MIC in assay [2] is 0.2 µM (≈ 0.117 µg/mL). As to `CC(C)(C)OC(=O)N[C@@H](Cc1ccccc1)[C@@H](O)C[C@@H](Cc1ccc(CN2CCOCC2)cc1)C(=O)N[C@H]1c2ccccc2C[C@H]1O`, the 50% inhibitory concentration (IC50) in assay [1] came out at 1.15 nM. The MIC in assay [2] was 0.1 µM (≈ 0.0644 µg/mL). In the case of `CC(C)(C)OC(=O)N[C@@H](Cc1ccccc1)[C@@H](O)C[C@@H](Cc1ccc([N+](=O)[O-])cc1)C(=O)N[C@H]1c2ccccc2C[C@H]1O`, in assay [1], the half-inhibitory concentration (IC50) was 0.27 nM. As to `CC(C)(C)OC(=O)N[C@@H](Cc1ccccc1)[C@@H](O)C[C@@H](C/C=C/c1ccc(OCCN2CCOCC2)cc1)C(=O)N[C@H]1c2ccccc2C[C@H]1O`, the MIC in assay [2] is 0.05 µM (≈ 0.035 µg/mL).

`CC(C)(C)OC(=O)N[C@@H](Cc1ccccc1)[C@@H](O)C[C@@H](Cc1ccccc1)C(=O)N[C@H]1c2ccccc2C[C@H]1O` had an IC50 in assay [1] of 0.23 nM. For the same compound, the MIC in assay [2] is 0.4 µM (≈ 0.218 µg/mL). In assay [1], `CC(C)(C)OC(=O)N[C@@H](Cc1ccccc1)[C@@H](O)C[C@@H](Cc1ccc(F)cc1)C(=O)N[C@H]1c2ccccc2C[C@H]1O` registered an IC50 of 0.44 nM. Regarding `CC(C)(C)OC(=O)N[C@@H](Cc1ccccc1)[C@@H](O)C[C@@H](Cc1ccc(C(F)(F)F)cc1)C(=O)N[C@H]1c2ccccc2C[C@H]1O`, the IC50 in assay [1] was 0.26 nM. For `CC(C)(C)OC(=O)N[C@@H](Cc1ccccc1)[C@@H](O)C[C@@H](Cc1ccc(N)cc1)C(=O)N[C@H]1c2ccccc2C[C@H]1O`, the IC50 in assay [1] was 0.31 nM. The MIC in assay [2] worked out at 0.2 µM (≈ 0.112 µg/mL). As to `CC(C)(C)OC(=O)N[C@@H](Cc1ccccc1)[C@@H](O)C[C@@H](Cc1ccc(I)cc1)C(=O)N[C@H]1c2ccccc2C[C@H]1O`, in assay [1], the IC50 was 0.72 nM. The compound `COCCOCOCCc1ccc(C[C@H](C[C@H](O)[C@H](Cc2ccccc2)NC(=O)OC(C)(C)C)C(=O)N[C@H]2c3ccccc3C[C@H]2O)cc1` returned an IC50 in assay [1] of 0.13 nM. The MIC in assay [2] is 0.1 µM (≈ 0.0677 µg/mL). For the compound `CC(C)(C)OC(=O)N[C@@H](Cc1ccccc1)[C@@H](O)C[C@@H](Cc1cccc(O)c1)C(=O)N[C@H]1c2ccccc2C[C@H]1O`, the 50% inhibitory concentration (IC50) in assay [1] worked out at 0.21 nM. In assay [1], `COC(CCc1ccc(C[C@H](C[C@H](O)[C@H](Cc2ccccc2)NC(=O)OC(C)(C)C)C(=O)N[C@H]2c3ccccc3C[C@H]2O)cc1)OC` returned an IC50 of 0.08 nM. On the same count and under the same terms, then `C[C@H](C[C@H](O)[C@H](Cc1ccccc1)NC(=O)OC(C)(C)C)C(=O)N[C@H]1c2ccccc2C[C@H]1O`, with 62.7 nM. In the case of `CC(C)(C)OC(=O)N[C@@H](Cc1ccccc1)[C@@H](O)C[C@@H](Cc1ccc(C(C)(C)C)cc1)C(=O)N[C@H]1c2ccccc2C[C@H]1O`, the IC50 in assay [1] stood at 0.27 nM. Moreover, the MIC in assay [2] was determined as 0.2 µM (≈ 0.12 µg/mL).

`CC[C@H](C[C@H](O)[C@H](Cc1ccccc1)NC(=O)OC(C)(C)C)C(=O)N[C@H]1c2ccccc2C[C@H]1O` yielded a 50% inhibitory concentration (IC50) in assay [1] of 34.7 nM. This lies in the double-digit nanomolar range. Regarding `CC(C)(C)OC(=O)N[C@@H](Cc1ccccc1)[C@@H](O)C[C@@H](Cc1ccc(O)cc1)C(=O)N[C@H]1c2ccccc2C[C@H]1O`, the MIC in assay [2] worked out at 0.05 µM (≈ 0.028 µg/mL).

Compound `CC(C)C[C@H](NC(=O)[C@H](Cc1ccc(-c2ccccc2)cc1)C[C@H](O)[C@H](Cc1ccccc1)NC(=O)OC(C)(C)C)C(=O)N[C@@H](Cc1ccccc1)C(N)=O` registered a half-maximal inhibitory concentration (IC50) in assay [1] of 0.43 nM. In other words, the sub-nanomolar range. Consider `COCCN(CCCc1ccc(C[C@H](C[C@H](O)[C@H](Cc2ccccc2)NC(=O)OC(C)(C)C)C(=O)N[C@H]2c3ccccc3C[C@H]2O)cc1)CCOC`, for which the IC50 in assay [1] amounted to 0.59 nM. In addition, the MIC in assay [2] was found to be 0.2 µM (≈ 0.144 µg/mL). As to `CN(C)CCCc1ccc(C[C@H](C[C@H](O)[C@H](Cc2ccccc2)NC(=O)OC(C)(C)C)C(=O)N[C@H]2c3ccccc3C[C@H]2O)cc1`, half-maximal inhibition in assay [1] (IC50) required 0.6 nM.

For `CC(C)(C)OC(=O)N[C@@H](Cc1ccccc1)[C@@H](O)C[C@@H](Cc1ccc(CCC[N+](C)(C)C)cc1)C(=O)N[C@H]1c2ccccc2C[C@H]1O`, the IC50 in assay [1] came to 0.91 nM. The MIC in assay [2] worked out at 0.1 µM.

Consider `CC(C)(C)OC(=O)N[C@@H](Cc1ccccc1)[C@@H](O)C[C@@H](Cc1ccc(CCCO)cc1)C(=O)N[C@H]1c2ccccc2C[C@H]1O`, for which, in assay [1], the IC50 is 0.1 nM. The MIC in assay [2] was found to be 0.05 µM (≈ 0.0301 µg/mL). The compound `CC(C)(C)OC(=O)N[C@@H](Cc1ccccc1)[C@@H](O)C[C@@H](Cc1ccc(CCCN2CCSCC2)cc1)C(=O)N[C@H]1c2ccccc2C[C@H]1O` came in with a concentration for half-maximal inhibition (IC50) in assay [1] of 1 nM. In turn, `CC(C)C[C@H](NC(=O)[C@H](C)C[C@H](O)[C@H](Cc1ccccc1)NC(=O)OC(C)(C)C)C(=O)N[C@@H](Cc1ccccc1)C(N)=O` displayed an IC50 in assay [1] of 6 nM.

`CN(C)Cc1ccc(C[C@H](C[C@H](O)[C@H](Cc2ccccc2)NC(=O)OC(C)(C)C)C(=O)N[C@H]2c3ccccc3C[C@H]2O)cc1` came in with an IC50 in assay [1] of 1.4 nM. In assay [1], `CC(C)(C)OC(=O)N[C@@H](Cc1ccccc1)[C@@H](O)C[C@@H](Cc1ccc(CO)cc1)C(=O)N[C@H]1c2ccccc2C[C@H]1O` displayed an IC50 of 0.17 nM. Same read-out and setting: next, `C[S+]([O-])c1ccc(C[C@H](C[C@H](O)[C@H](Cc2ccccc2)NC(=O)OC(C)(C)C)C(=O)N[C@H]2c3ccccc3C[C@H]2O)cc1` (stereo partly specified): 0.51 nM. In turn, `CC(C)C[C@H](NC(=O)[C@H](C/C=C/c1ccccc1)C[C@H](O)[C@H](Cc1ccccc1)NC(=O)OC(C)(C)C)C(=O)N[C@@H](Cc1ccccc1)C(N)=O` gave an IC50 in assay [1] of 0.23 nM. Also, the MIC in assay [2] worked out at 6 µM (≈ 4.19 µg/mL).

In turn, `CC(C)(C)OC(=O)N[C@@H](Cc1ccccc1)[C@@H](O)C[C@@H](Cc1c(F)c(F)c(F)c(F)c1F)C(=O)N[C@H]1c2ccccc2C[C@H]1O` registered an IC50 in assay [1] of 0.6 nM. Take `CC(C)(C)OC(=O)N[C@@H](Cc1ccccc1)[C@@H](O)C[C@@H](CCc1cnc2ccccc2n1)C(=O)N[C@H]1c2ccccc2C[C@H]1O`: the IC50 in assay [1] came to 0.17 nM. In the case of `CCCCCCCCCCCCCCC[C@H](C[C@H](O)[C@H](Cc1ccccc1)NC(=O)OC(C)(C)C)C(=O)N[C@H]1c2ccccc2C[C@H]1O`, the IC50 in assay [1] is above 3000 nM. Compound `CC(C)(C)OC(=O)N[C@@H](Cc1ccccc1)[C@@H](O)C[C@@H](Cc1ccc(CCCN2CCOCC2)cc1)C(=O)N[C@H]1c2ccccc2C[C@H]1O` displayed a concentration for half-maximal inhibition (IC50) in assay [1] of 0.43 nM. Further, the MIC in assay [2] amounted to 0.2 µM (≈ 0.134 µg/mL).

Take `COCCOCOCCCc1ccc(C[C@H](C[C@H](O)[C@H](Cc2ccccc2)NC(=O)OC(C)(C)C)C(=O)N[C@H]2c3ccccc3C[C@H]2O)cc1`: the IC50 in assay [1] worked out at 0.07 nM. For the same compound, in assay [2], the MIC was determined as 0.05 µM (≈ 0.0345 µg/mL).
